Measured values published in PubChem BioAssay AID1424 (The Scripps Research Institute Molecular Screening Center, 2008).
The whole screen tested about 220,000 compounds, of which about 390 (0.18%) were called active. This is one part of a sample in which actives are shown more often than they occur. A number with no mark means an inactive call.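 The calls were made as follows: active = activation above its plate's cutoff, the mean activation of test wells on that plate plus 3 SD (cut at about 19% in these data); inactive = the rest.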

system: transient receptor potential cation channel N1 (TRPN1/NompC), Danio rerio; assay: TRPN1 activation via calcium influx – cell-based, HEK293, calcium fluorescence, zebrafish, primary screen (AID 1424); settings: HEK293 zebrafish TRPN1-YFP, Fluo-8 calcium fluorescence; at 3 µM; stronger effect = higher value; 100% = response to 87 µM carbachol;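 also: 0% = DMSO alone and 100% = 87 µM carbachol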
How it was run: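 Material – zebrafish TRPN1-YFP in HEK293 cells · Doses – 3 µM single point · Schedule – dye 1 h 37 °C plus 30 min RT · Signal – Fluo-8 calcium fluorescence, excitation 470-495 nm, emission 515-575 nm · Read-out – % activation versus carbachol response · Control set – carbachol high, DMSO low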

| Compound | activation |
| --- | --- |
| Cc1cc(C(=O)NNC(=S)Nc2ccccc2C)cs1 | 3.43% |
| COCCN(Cc1nc(-c2ccc(C(F)(F)F)cc2)no1)C(C)C | 0.76% |
| Cc1nc2sc(C(=O)c3ccccc3)c(N)c2c2c1CCCC2 | -0.99% |
| O=C(CCN1CCN(c2ccccc2)CC1)NNC(=S)Nc1ccccc1 | 2.77% |
| O=C(O)CCn1c(SCc2cc(=O)n3ccccc3n2)nc2ccsc2c1=O | 0.55% |
| Cc1ccc2[nH]cc(CCNC(=O)c3ccc([N+](=O)[O-])cc3)c2c1 | -0.48% |
| CN(C)CCCN(Cc1cc2cc3c(cc2[nH]c1=O)OCCO3)C(=O)NC1CCCCC1 | 1.71% |
| CCC(C(=O)Nc1ccc(C(C)C)cc1)c1ccccc1 (stereo not drawn) | 29% (active) |
| O=S(=O)(/N=C(/Nc1ccccc1)c1ccccc1)c1cccs1 | -0.34% |
| COc1ccc(COC(=O)N/N=C(\C)CC(=O)Nc2ccc(Cl)cc2)cc1 | -1.28% |
| CCOC(=O)/C(=N\Nc1ccccc1Cl)N(C)C1CCS(=O)(=O)C1 (stereo not drawn) | -0.61% |
| N#C/C(=C/c1ccc(N2CCCCC2)o1)C(=O)NCCc1c[nH]c2ccccc12 | 29.5% (active) |
| COc1ccc(C(=O)N/N=c2\oc3ccccc3cc2C(N)=O)cc1 | 1.99% |
| COc1cc(/C=C(\C#N)c2nc3c(s2)CC(C)CC3)ccc1O (stereo not drawn) | 9.23% |
| COc1ccccc1CSc1ncc(-c2ccc([N+](=O)[O-])cc2)[nH]1 | -2.17% |
| CCn1c(Cc2ccccc2)nnc1SCC(=O)Nc1ccccc1 | 0.58% |
| CCC(C)NC(=O)c1ccc(N2CCC3(CC2)OCCO3)c([N+](=O)[O-])c1 (stereo not drawn) | 0.89% |
| CCN(CC)c1ccc2cc(C(N)=O)/c(=N\NC(=O)c3ccncc3)oc2c1 | 31.1% (active) |
| CN(C)c1ccc(/C=C2\NC(=S)N(Cc3ccccc3)C2=O)cc1 | 30.3% (active) |
| Cc1cc(=O)oc2cc(OCCC[n+]3ccccc3)ccc12 | 0.59% |
| Cc1ccc(N2C(=O)CC(N3CCSCC3)C2=O)c(C)c1 (stereo not drawn) | 40.3% (active) |
| COc1ccc(C(=O)N/N=C2\CCS(=O)(=O)c3ccc(F)cc32)cc1OC | 2.13% |
| CCN(Cc1ccccc1)S(=O)(=O)c1cc(C(=O)O)ccc1OC | -2.45% |
| O=C(COC(=O)c1ccc(F)cc1F)Nc1ncccn1 | -0.68% |

| Compound | activation |
| --- | --- |
| CCOC(=O)c1c(C)oc(C)c(C(=O)OCC)c1=O | 1.29% |
| Cc1cc(C)n(C(=O)CCNC(=O)c2ccccc2Cl)n1 | 0.31% |
| COC(=O)C1=NN(c2ccccc2)C2C(=O)N(c3ccccc3OC)C(=O)C12 (stereo not drawn) | -0.87% |
| CCc1ccc(NC(=O)C(C)OC(=O)/C=C/c2cccc([N+](=O)[O-])c2)cc1 (stereo not drawn) | 2.04% |
| O=C(NNC(=S)NCc1ccco1)C(c1ccccc1)c1ccccc1 | -0.07% |
| COC(=O)c1ccc(NC(=O)c2ccccc2NS(=O)(=O)c2ccccc2)cc1 | 19.8% (active) |
| Cc1cc(Nc2ccc(Cl)cc2)nc(N2CCOCC2)n1 | -0.78% |
| N#C/C(=C/c1ccc(-c2ccccc2[N+](=O)[O-])o1)C(=O)NCCN1CCCCC1 | -2.16% |
| O=C(CCc1ccccc1)Nc1ncc([N+](=O)[O-])s1 | 9.35% |
| Cc1ccc(Nc2cc(C)nc3c(C)ccc([N+](=O)[O-])c23)cc1 | -2.21% |
| C=C(C)CNC(=S)N/N=C/c1ccccc1OCC(=O)O | 1.26% |
| CC(C)(C)NC(=O)CN(C(=O)c1csnn1)c1ccccc1-c1ccccc1 | 1.04% |
| CCOc1cc(/C=C2/C(=N)N3OC(C)=CC3=NC2=O)ccc1OC | -0.5% |
| O=C(Nc1nncs1)c1ccccc1NS(=O)(=O)c1cccs1 | -0.5% |
| Cc1cccc(C)c1Nc1c(-c2ccccc2O)nc2ncccn12 | 1.43% |
| Cn1nnnc1-c1cc(Cl)cc(Cl)c1 | -0.59% |
| CC(=O)Nc1ccc(S(=O)(=O)NC2(C(F)(F)F)C(=O)Nc3c2c(=O)[nH]c(=O)n3Cc2ccccc2)cc1 (stereo not drawn) | 2.33% |
| Cc1cc(C)n(Cc2cnc(N3CCOCC3)s2)n1 | 0.48% |
| Cc1cc(C)cc(OCC(=O)O/N=C(\N)Cc2ccc([N+](=O)[O-])cc2)c1 | -1.73% |
| CCOc1ccc2c(=O)c(-c3ccc4c(c3)OCCCO4)c(C)oc2c1 | -1.72% |
| COc1cc(-c2cc(C(=O)OCC(=O)Nc3ccc4c(c3)OCO4)c3ccccc3n2)cc(OC)c1OC | -1.87% |
| CC(C)Cc1nc(Cl)c(C#N)c2c1CCC2 | -2.32% |
| CC(NC(=O)COC(=O)c1ccc2c(c1)OCO2)c1ccccc1 (stereo not drawn) | 1% |
| CC1=NN(c2cccc(Cl)c2)C(=O)C12CC(C)=C(C)CS2 (stereo not drawn) | -0.78% |

| Compound | activation |
| --- | --- |
| CCOC12CC(C)(C)CC(C)(CC3=C1C(=O)CC(C)(C)C3)C2 (stereo not drawn) | 1.01% |
| CC(=O)c1ccc(-c2ccc(Cn3c(C)nc4cc(N)c(C)nc43)cc2)cc1 | 0.89% |
| COc1cc(/C=N\Nc2nc(-c3cccs3)c(NC(C)=O)s2)ccc1O | 0.7% |
| O=C(Cc1c(F)cccc1Cl)Nc1ncc([N+](=O)[O-])s1 | 18.3% |
| CCc1cccc(C)c1NC(=O)COC(=O)Cc1ccsc1 | -0.93% |
| CCOP(=O)(OCC)C(Nc1ccc([N+](=O)[O-])cc1)c1ccc(Cl)cc1 (stereo not drawn) | -1.18% |
| CN1CCN(NC(=O)c2ccc(S(=O)(=O)N3CCCCCC3)cc2)CC1 | 1.34% |
| COc1c(C)cc(C(=O)C2CCCN(S(=O)(=O)c3c(C)noc3C)C2)cc1C (stereo not drawn) | -0.64% |
| COc1cc(NC(=O)c2cccnc2SC)cc(OC)c1 | -0.29% |
| COc1ccc(-c2cn(-c3ccc(OC)cc3)c(=S)[nH]2)cc1 | -0.09% |
| COc1ccccc1C1CC(=O)n2c(nc(-c3ccccc3)c2-c2ccccc2)S1 (stereo not drawn) | -0.42% |
| CCN1/C(=C/C(=S)Nc2ccccc2)Sc2ccccc21 | -1.89% |
| Cn1cc(S(=O)(=O)NC(c2ccccc2)c2ccccc2)c(=O)n(C)c1=O | 1.45% |
| COc1cc(NC(=O)c2ccccc2NS(=O)(=O)c2ccc(Cl)s2)cc(OC)c1 | 21% (active) |
| CN(C)C=NC(=O)c1cccn1-c1ncc(C(F)(F)F)cc1Cl | -0.1% |
| CC1=NN(Cc2ccccc2)C(=O)/C1=C/c1ccc(N(C)C)cc1 | -3.57% |
| CC(C)OC(=O)CN1CCN(c2ccc(Cl)cc2)CC1 | 4.98% |
| O=C1NCC(=O)N(Cc2ccccc2)/C1=C/c1ccccc1 | 0.65% |
| Cc1ccc(C2C(C#N)C(C#N)N3CCCN23)cc1 (stereo not drawn) | -0.02% |
| COc1ccc(OCCCn2cccc2/C=C2/C(=N)N3OC(C)=CC3=NC2=O)cc1 | 1.04% |
| NC(=O)c1ccc(NC(=O)COC(=O)c2c3c(nc4ccccc24)/C(=C\c2ccc4c(c2)OCO4)CCC3)cc1 | 41.6% (active) |
| Cc1nc(S(=O)(=O)c2ccc(Br)cc2)nc2c1CCC2 | 0.17% |
| O=C(Cc1ncc(C(F)(F)F)cc1Cl)Nc1cccc(Br)c1 | 0.3% |
| CCN1/C(=C\c2ccc3ccccc3[n+]2CC)Sc2cc(C)ccc21 | 38.4% (active) |

| Compound | activation |
| --- | --- |
| Cc1ccc(O)c(NC(=O)COc2cc(C)ccc2C)c1 | -0.38% |
| COc1ccc(OCc2n[nH]c(=S)n2N)cc1 | 0.96% |
| N#C/C(=C/c1cccc([N+](=O)[O-])c1)c1nnc2n1CCCCC2 | 2.1% |
| COc1cc(NC(=S)NCCSc2ccc(C)cc2)cc(OC)c1 | -3.08% |
| CC(C)(C)c1cnnn1-c1ccc([N+](=O)[O-])cc1 | 1.54% |
| CNC(=O)c1ccsc1NC(=O)c1ccc(S(=O)(=O)N2CCOCC2)cc1 | 2.83% |
| CC(C)CC(CC(C)C)=NNC(=O)c1ccc(CSc2nncn2C)cc1 | -0.24% |
| CC(CNS(=O)(=O)c1ccc(Br)cc1)CN(C)C (stereo not drawn) | 0.45% |
| O=C(CCNC(=O)Cn1ccc2ccccc2c1=O)NCCC1=CCCCC1 | -0.5% |
| CCCCCc1ccc(-c2ccc(OCC)cc2)nc1 | 1.46% |
| Cc1ccc(N2CCN(S(=O)(=O)c3ccc(F)cc3)CC2)c(C)c1 | -1.18% |
| O=C(c1snnc1-c1ccccc1)N1CCOCC1 | -0.06% |
| O=C(NN=C1CCC(=NNC(=O)c2cccnc2)CC1)c1cccnc1 | 1.24% |
| CC1Cc2ccccc2N1CC(=O)Nc1ccc(S(N)(=O)=O)cc1 (stereo not drawn) | 1.19% |
| C=CCNC(=O)c1ccccc1NC(=O)c1ccc(Cl)c(S(=O)(=O)Nc2cccc(C)c2C)c1 | 1.27% |
| CSc1ncccc1C(=O)OCc1ccc(Br)cc1 | -0.54% |
| O=c1[nH]c2c(c(=O)n1Cc1ccccc1)CCC2 | -0.42% |
| CC(=O)c1c(C)[nH]c(=S)c(C#N)c1-c1ccc(F)cc1 | -0.66% |
| CCOc1cc2[nH]c(=O)n(Cc3ccc(C(=O)NCCCN4CCCC4=O)cc3)c(=O)c2cc1OCC | -0.57% |
| O=C(NCCCN1CCN(c2ccc(F)cc2)CC1)Nc1ccc([N+](=O)[O-])cc1 | 10.4% |
| CN(C)c1ccnc2sc(C(=O)c3ccccc3)c(N)c12 | -2.41% |
